Consider 1 compound from ChEMBL document CHEMBL3864172, “New Peptidomimetic Boronates for Selective Inhibition of the Chymotrypsin-like Activity of the 26S Proteasome” (ACS Med Chem Lett, 2016).

Active and inactive are the calls of the source. No cut-off for these calls is given here.

A short description of data set [1]: Terminal half life in human plasma at 20 mg/m2 iv, administered for 2 to 10 mins after dexamethasone addition by LC-MS/MS analysis. The conditions noted are these: read-out: beta t1/2. The format is ADME, cell-free.
Data set [2] in a line: Cytotoxicity against human U266 cells harboring mutant p53 assessed as reduction in cell viability after 48 hrs by 7AAD-staining based FACS analysis. It is filed as functional. The conditions noted are these: U-266, 48 h, read-out: LD50 (the source's name). In a few lines: (§1)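 Cells were exposed for 48 h to compound titrations from 0 to 5000 nM. Cell death was read out by 7AAD staining, and the LD50 was taken from dose-response curves. n=3.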
(In general: Flow cytometry measures light scatter and fluorescence of single cells or particles in a stream.)

The nature of data set [3]: Cytotoxicity against human LCL cells harboring wild type p53 assessed as reduction in cell viability after 48 hrs by 7AAD-staining based FACS analysis. The conditions noted are these: LCL cells harboring wild type p53, read-out: LD50. It is filed as toxicity. The procedure, abridged: as §1
Data set [4] in a line: Cytotoxicity against human IMR90 cells harboring wild type p53 assessed as reduction in cell viability after 48 hrs by 7AAD-staining based FACS analysis. The format is toxicity, IMR-90. The conditions noted are these: IMR90 cells harboring wild type p53, read-out: LD50. The procedure, abridged:
as §1

For data set [5], the system named is MDA-MB-468. The experiment in a line: Inhibition of 26S proteasome in human MDA-MB-468 cells assessed as accumulation of high molecular weight polyubiquitin-conjugated proteins at 35 nM after 4 hrs by Western blot analysis. It is filed as cell-based.
The nature of data set [6]: Cytotoxicity against human MCF7 cells harboring wild type p53 assessed as reduction in cell viability after 48 hrs by 7AAD-staining based FACS analysis. The format is functional. Conditions: MCF7, 48 h, read-out: LD50 (the source's name). The procedure, abridged:
as §1

Data set [7] is described as follows: Cytotoxicity against human MDA-MB-468 cells harboring mutant p53 assessed as reduction in cell viability after 48 hrs by 7AAD-staining based FACS analysis. It is filed as functional. Conditions: MDA-MB-468, 48 h, read-out: LD50 (the source's name). In a few lines: as §1
Data set [8] is described as follows: Inhibition of caspase like activity of rabbit 20S proteasome using Ac-nLPnLD-AMC as substrate preincubated for 15 mins followed by substrate addition measured after 2 hrs by fluorescence-based assay. Details: species or system Oryctolagus cuniculus.
The nature of data set [9]: Inhibition of bovine alpha chymotrypsin using Ala-Ala-Phe-7-AMC as substrate measured for 10 mins by spectrophotometric analysis. Details: species or system Bos taurus. The procedure, abridged:
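Enzyme was bovine α-chymotrypsin. Compounds were tested up to a top concentration of 25000 nM. Ki values are the mean of three separate experiments, with variation between experiments below ±10%.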

Data set [10] in a line: Inhibition of trypsin like activity of rabbit 20S proteasome using Bz-Val-Gly-Arg-AMC as substrate preincubated for 15 mins followed by substrate addition measured after 2 hrs by fluorescence-based assay. Set-up: species or system Oryctolagus cuniculus.
Data set [11] can be described thus: Cytotoxicity against HNDF cells harboring wild type p53 assessed as reduction in cell viability after 48 hrs by 7AAD-staining based FACS analysis. It is filed as toxicity. Conditions: human, HNDF cells harboring wild type p53; read-out: LD50. The procedure, abridged:
as §1

The nature of data set [12]: Cytotoxicity against human WE68 cells harboring wild type p53 assessed as reduction in cell viability after 48 hrs by 7AAD-staining based FACS analysis. It is filed as functional. The conditions noted are these: WE68, 48 h, read-out: LD50 (the source's name). In a few lines:
as §1

A short description of data set [13]: Cytotoxicity against human MCF10A cells harboring wild type p53 assessed as reduction in cell viability after 48 hrs by 7AAD-staining based FACS analysis. The format is toxicity, MCF-10A. The conditions noted are these: MCF10A cells harboring wild type p53, read-out: LD50. The procedure, abridged:
as §1

Data set [14] is described as follows: Cytotoxicity against human KGN cells harboring wild type p53 assessed as reduction in cell viability after 48 hrs by 7AAD-staining based FACS analysis. It is filed as functional. Conditions: read-out: LD50 (the source's name). In a few lines: as §1
Data set [15] in a line: Inhibition of chymotrypsin like activity of rabbit 20S proteasome using Suc-Leu-Leu-Val-Tyr-AMC as substrate preincubated for 15 mins followed by substrate addition measured after 2 hrs by fluorescence-based assay. Set-up: species or system Oryctolagus cuniculus.
Data set [16] is described as follows: Cytotoxicity against human RD-ES cells harboring p53 mutant assessed as reduction in cell viability after 48 hrs by 7AAD-staining based FACS analysis. It is filed as functional. The conditions noted are these: read-out: LD50 (the source's name). The procedure, abridged: as §1
The nature of data set [17]: Cytotoxicity against p53 deficient human SKOV3 cells assessed as reduction in cell viability after 48 hrs by 7AAD-staining based FACS analysis. The conditions noted are these: SK-OV-3, 48 h, read-out: LD50 (the source's name). The format is functional. The procedure, abridged:
as §1

Data set [18] has as its system MCF7. Nature of the data set: Inhibition of 26S proteasome in human MCF7 cells assessed as accumulation of high molecular weight polyubiquitin-conjugated proteins at 35 nM after 4 hrs by Western blot analysis. The format is cell-based. For orientation: In western blotting, separated proteins are transferred to a membrane and probed.

Take `CC(C)C[C@H](NC(=O)[C@H](CCc1ccccc1)NC(=O)CN1CCOCC1)C(=O)N[C@@H](Cc1ccccc1)C(=O)N[C@@H](CC(C)C)C(=O)[C@@]1(C)CO1` [CARFILZOMIB]: the half-life in [1] was in the range of 5 to 20 min. In addition, the CC50 in [2] was 60 nM; in [6] it was 4500 nM; in [7] it was 330 nM; in data set [12] it was 80 nM; in data set [14], 450 nM; in [16], 43 nM. In data set [17], the CC50 is 320 nM. In addition, the CC50 at 48 h stood at 30 nM in [3], 130 nM in [4], 350 nM in data set [11] and 320 nM in data set [13]. Further, in data set [5], the “polyubiquitin accumulation (active/inactive)” value is “Active”. Further, the IC50 in [8] is above 25000 nM; in [10], above 25000 nM; in data set [15], 23.1 nM. This compound also returned a Ki in data set [9] above 25000 nM. Moreover, in data set [18], the Polyubiquitin-conjugate accumulation entry was “Active”.

As a reminder, the IC50 is the concentration that gives 50% inhibition. A lower IC50 goes with inhibition by little substance. As a reminder, the Ki is a measure of affinity in units of concentration, obtained from inhibition or displacement.
